The whole screen tested about 240,000 compounds, of which about 950 (0.4%) were called active.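 The calls were made as follows: active = lipid droplet intensity inhibited by at least 50%, with more than 500 cells counted; inconclusive = wells with under 300 cells, treated as cytotoxic; inactive = the rest.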 What follows is part of a selection rich in actives, with near analogues and random picks from the rest.
Assay: inhibitors of hepatocyte lipid droplet formation, primary screen, imaging, high-throughput imaging, BODIPY stain (AID 1656);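 as to cell count: cells counted across two imaged fields per well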
Conditions: AML12 mouse hepatocytes, oleate lipid droplets, at 6.5 µM; cell count: measured here: cell count, cytotoxicity flag; inhibition: stronger effect = higher value
How it was run: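 material = mouse AML12 hepatocyte cell line, fixed after treatment | also added = 100 µM oleic acid challenge | doses = compound at 6.5 µM only | schedule = overnight exposure | technique = Image-based BODIPY and DAPI two-channel analysis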

Compound | cell count [cells] | inhibition
Cc1cc(C(=O)NC2CCCc3c2cnn3-c2cccc(C)c2C)c(C)o1 (configuration not stated) | 865 | 59.9% (active)
O=C1CCC(C(=O)N2CCN(c3ccccc3Cl)CC2)CN1CC1CCCCC1 (configuration not stated) | 746 | 0% (inactive)
CN(CC1CCCO1)S(=O)(=O)c1ccc(C(=O)Nc2ccc([N+](=O)[O-])cc2)cc1 (configuration not stated) | 854 | 0.6% (inactive)
Cc1cccc(NC(=O)c2ccc(S(=O)(=O)N(C)CC3CCCO3)cc2)c1C (configuration not stated) | 678 | -9.6% (inactive)
CCSc1nsc(NC(=O)Nc2ccccc2OC)n1 | 808 | -10.6% (inactive)
COc1ccccc1NC(=O)CCCc1c[nH]c2ccccc12 | 740 | -19.1% (inactive)
COc1ccc(C(=O)N2CCCCC2C(=O)Nc2ccc(-n3nc(C)cc3C)cc2)o1 (configuration not stated) | 694 | -12.1% (inactive)
CCOC(=O)[C@H]1[C@H]2COc3cc(OC)ccc3[C@@H]2N2C(=O)N(c3ccc(Br)cc3)C(=O)[C@@]12C | 831 | -8.9% (inactive)
Cc1ccc(Nc2cc(C)nc3c(C)ccc([N+](=O)[O-])c23)cc1 | 674 | 57.6% (active)
COC(=O)c1cc(NS(=O)(=O)c2ccc3c(c2)c(=O)n(C)c(=O)n3C)cc(C(=O)OC)c1 | 716 | -11.5% (inactive)
CCCc1ccc(-c2csc(NC(=O)Cc3cccs3)n2)cc1 | 774 | 71% (active)
O=C(CN1CCc2cc3c(cc2C1)OCCCO3)Nc1ccccc1 | 784 | 77.1% (active)
COc1ccc(/C=C(/NC(=O)c2ccco2)C(=O)Nc2ccc(C(C)=O)cc2)cc1 | 829 | 8.8% (inactive)
Cc1cccc(N2CCN(C(=O)c3cccc(N4C(=O)C5C6C=CC(C6)C5C4=O)c3)CC2)c1C (configuration not stated) | 793 | -0.4% (inactive)
Cc1ccc2cc(C)c(N3CCN(c4ccc(F)cc4)CC3)nc2c1 | 820 | 15% (inactive)
C/C(=N\NC(=O)COc1ccc(C)cc1[N+](=O)[O-])c1ccc2c(c1)OCCO2 | 706 | -6.5% (inactive)

Compound | cell count [cells] | inhibition
O=C(NCCCN1CCCC1=O)C(=O)NCC1OCCN1S(=O)(=O)c1ccc(Br)cc1 (configuration not stated) | 666 | -6.7% (inactive)
O=c1[nH]cccc1-c1nc2ccccc2n1Cc1ccc(Cl)cc1 | 844 | 10.1% (inactive)
Cn1nccc1C(=O)NC1CCCc2c1cnn2-c1ccccc1F (configuration not stated) | 545 | -55.5% (inactive)
CCCc1cc(=O)oc2cc(OCC(=O)Nc3ccc(CN4CCOCC4)cc3)c(Cl)cc12 | 636 | -0.7% (inactive)
CN(CC1CCCO1)S(=O)(=O)c1ccc(C(=O)Nc2ccc(F)cc2)cc1 (configuration not stated) | 687 | -1.2% (inactive)
O=C(CN1CCOCC1)Nc1ccccc1 | 743 | 1.4% (inactive)
CCOC(=O)C1=C(C)OC(N)=C(C#N)C1c1cncc(-c2ccc(F)cc2)c1 (configuration not stated) | 619 | -2.2% (inactive)
CCCC(=O)Nc1nnc(-c2ccccc2)o1 | 702 | 4.2% (inactive)
COc1ccc(-c2csc(-c3cccs3)n2)cc1OC | 713 | 8.5% (inactive)
CC1CCN(CCCNC(=O)CN2C(=O)CSc3ccc(S(=O)(=O)N4CCCCC4)cc32)CC1 | 719 | 8% (inactive)
Cc1ccc(NC(=O)O/N=C/c2cccc([N+](=O)[O-])c2)cc1 | 427 | -4.6% (inactive)
CC(C)c1ccc(NC2CCCN(C(=O)c3ccncc3)C2)cc1 (configuration not stated) | 631 | -2.4% (inactive)
CCC(=O)N1CCN(c2ccccc2NC(=O)COc2cccc(C)c2C)CC1 | 823 | -15% (inactive)
Cc1ccccc1OCC(=O)Nc1ccc(S(=O)(=O)N2CCOCC2)cc1 | 768 | -7.1% (inactive)
O=C1Nc2ccc(Br)cc2/C1=N/N=C/C1=C(N2CCOCC2)C(=C\c2ccccc2)/CC1 | 750 | 55.6% (active)
